Reference: ChEMBL document CHEMBL5058577, “EUbOPEN Chemogenomics Library 2 (Multiplex)” (2022)

Test system: Fibroblast
Assay: Multiplex assay against human fibroblast
Format: toxicity, cell-based
How it was run: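 Imaging took place on a CQ1 microscope at 37°C and 5% CO2 once compound had been added to live cells stained at seeding with Hoechst33342, BioTracker Green Microtubule Cytoskeleton Dye, MitoTracker Red and Annexin V Alexa Fluor 680. CellPathfinder machine-learning gating classed cells as Hoechst high-intensity objects or normal cells, classed normal cells as having healthy, pyknosed or fragmented nuclei, and classed pyknosed cells as mitotic or apoptotic. Tubulin, mitochondrial-mass and membrane-permeability phenotypes are per cents of the healthy-nucleus cells.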

[1] = 12 h, 1 µM, compound concentration 1 uM, replicate 1
[2] = 12 h, 1 µM, compound concentration 1 uM, replicate 2
[3] = 12 h, 10 µM, compound concentration 10 uM, replicate 1
[4] = 12 h, 10 µM, compound concentration 10 uM, replicate 2
[5] = 24 h, 1 µM, compound concentration 1 uM, replicate 1
[6] = 24 h, 1 µM, compound concentration 1 uM, replicate 2
[7] = 24 h, 10 µM, compound concentration 10 uM, replicate 1
[8] = 24 h, 10 µM, compound concentration 10 uM, replicate 2
[9] = 48 h, 1 µM, compound concentration 1 uM, replicate 1
[10] = 48 h, 1 µM, compound concentration 1 uM, replicate 2
[11] = 48 h, 10 µM, compound concentration 10 uM, replicate 1
[12] = 48 h, 10 µM, compound concentration 10 uM, replicate 2

## CC(C)C[C@H](CO)Nc1nc(S[C@@H](C)c2ccccc2)nc2nc(N)sc12 [AZD-8797]
[1]
  Population Apoptotic (%): 25%
  Population Fragmented Nuclei (%): 23%
  Population Healthy Nuclei (%): 62%
  Population Hoechst High Intensity Objects (%): 1%
  Population Membrane Permeable-Phenotype (%): 3%
  Population Mitochondria Different-Phenotype (%): 3%
  Population Mitotic Cells (%): 75%
  Population Normal (%): 98%
  Population Pyknosed Nuclei (%): 13%
  Population Tubulin-Different-Phenotype (%): 23%
  Total Cell Count: 146
[2]
  Population Apoptotic (%): 31%
  Population Fragmented Nuclei (%): 22%
  Population Healthy Nuclei (%): 55%
  Population Hoechst High Intensity Objects (%): 4%
  Population Membrane Permeable-Phenotype (%): 16%
  Population Mitochondria Different-Phenotype (%): 6%
  Population Mitotic Cells (%): 68%
  Population Normal (%): 95%
  Population Pyknosed Nuclei (%): 21%
  Population Tubulin-Different-Phenotype (%): 46%
  Total Cell Count: 92
[3]
  Population Apoptotic (%): 38%
  Population Fragmented Nuclei (%): 18%
  Population Healthy Nuclei (%): 64%
  Population Hoechst High Intensity Objects (%): 3%
  Population Membrane Permeable-Phenotype (%): 0%
  Population Mitochondria Different-Phenotype (%): 6%
  Population Mitotic Cells (%): 61%
  Population Normal (%): 96%
  Population Pyknosed Nuclei (%): 17%
  Population Tubulin-Different-Phenotype (%): 46%
  Total Cell Count: 156
[4]
  Population Apoptotic (%): 36%
  Population Fragmented Nuclei (%): 36%
  Population Healthy Nuclei (%): 41%
  Population Hoechst High Intensity Objects (%): 5%
  Population Membrane Permeable-Phenotype (%): 10%
  Population Mitochondria Different-Phenotype (%): 27%
  Population Mitotic Cells (%): 64%
  Population Normal (%): 94%
  Population Pyknosed Nuclei (%): 21%
  Population Tubulin-Different-Phenotype (%): 66%
  Total Cell Count: 122
[5]
  Population Apoptotic (%): 44%
  Population Fragmented Nuclei (%): 15%
  Population Healthy Nuclei (%): 69%
  Population Hoechst High Intensity Objects (%): 1%
  Population Membrane Permeable-Phenotype (%): 1%
  Population Mitochondria Different-Phenotype (%): 1%
  Population Mitotic Cells (%): 55%
  Population Normal (%): 98%
  Population Pyknosed Nuclei (%): 14%
  Population Tubulin-Different-Phenotype (%): 24%
  Total Cell Count: 124
[6]
  Population Apoptotic (%): 31%
  Population Fragmented Nuclei (%): 29%
  Population Healthy Nuclei (%): 54%
  Population Hoechst High Intensity Objects (%): 0%
  Population Membrane Permeable-Phenotype (%): 17%
  Population Mitochondria Different-Phenotype (%): 3%
  Population Mitotic Cells (%): 68%
  Population Normal (%): 99%
  Population Pyknosed Nuclei (%): 15%
  Population Tubulin-Different-Phenotype (%): 46%
  Total Cell Count: 103
[7]
  Population Apoptotic (%): 57%
  Population Fragmented Nuclei (%): 21%
  Population Healthy Nuclei (%): 66%
  Population Hoechst High Intensity Objects (%): 1%
  Population Membrane Permeable-Phenotype (%): 0%
  Population Mitochondria Different-Phenotype (%): 15%
  Population Mitotic Cells (%): 42%
  Population Normal (%): 98%
  Population Pyknosed Nuclei (%): 12%
  Population Tubulin-Different-Phenotype (%): 38%
  Total Cell Count: 168
[8]
  Population Apoptotic (%): 33%
  Population Fragmented Nuclei (%): 42%
  Population Healthy Nuclei (%): 38%
  Population Hoechst High Intensity Objects (%): 2%
  Population Membrane Permeable-Phenotype (%): 8%
  Population Mitochondria Different-Phenotype (%): 25%
  Population Mitotic Cells (%): 66%
  Population Normal (%): 97%
  Population Pyknosed Nuclei (%): 19%
  Population Tubulin-Different-Phenotype (%): 85%
  Total Cell Count: 126
[9]
  Population Apoptotic (%): 50%
  Population Fragmented Nuclei (%): 25%
  Population Healthy Nuclei (%): 60%
  Population Hoechst High Intensity Objects (%): 1%
  Population Membrane Permeable-Phenotype (%): 1%
  Population Mitochondria Different-Phenotype (%): 1%
  Population Mitotic Cells (%): 50%
  Population Normal (%): 98%
  Population Pyknosed Nuclei (%): 13%
  Population Tubulin-Different-Phenotype (%): 11%
  Total Cell Count: 135
[10]
  Population Apoptotic (%): 47%
  Population Fragmented Nuclei (%): 30%
  Population Healthy Nuclei (%): 48%
  Population Hoechst High Intensity Objects (%): 4%
  Population Membrane Permeable-Phenotype (%): 4%
  Population Mitochondria Different-Phenotype (%): 4%
  Population Mitotic Cells (%): 52%
  Population Normal (%): 95%
  Population Pyknosed Nuclei (%): 20%
  Population Tubulin-Different-Phenotype (%): 54%
  Total Cell Count: 95
[11]
  Population Apoptotic (%): 60%
  Population Fragmented Nuclei (%): 25%
  Population Healthy Nuclei (%): 65%
  Population Hoechst High Intensity Objects (%): 2%
  Population Membrane Permeable-Phenotype (%): 0%
  Population Mitochondria Different-Phenotype (%): 13%
  Population Mitotic Cells (%): 40%
  Population Normal (%): 97%
  Population Pyknosed Nuclei (%): 9%
  Population Tubulin-Different-Phenotype (%): 35%
  Total Cell Count: 168
[12]
  Population Apoptotic (%): 35%
  Population Fragmented Nuclei (%): 45%
  Population Healthy Nuclei (%): 40%
  Population Hoechst High Intensity Objects (%): 1%
  Population Membrane Permeable-Phenotype (%): 12%
  Population Mitochondria Different-Phenotype (%): 18%
  Population Mitotic Cells (%): 64%
  Population Normal (%): 98%
  Population Pyknosed Nuclei (%): 14%
  Population Tubulin-Different-Phenotype (%): 89%
  Total Cell Count: 121
